# From ChEMBL document CHEMBL5223167, “Synthesis of Novel Kidney-Type Glutaminase Allosteric Inhibitors Targeting the Critical Lys-320 Residue” (ACS Med Chem Lett, 2023)
# Activity calls are given as the source filed them. The rule behind the calls is not given here.
# Assays:
# [1] = molecular target: Glutamate dehydrogenase 1, mitochondrial (Bos taurus) (UniProt P00366); assay: Inhibition of bovine GDH using glutamate as substrate preincubated for 0.5 hrs followed by substrate addition and further incubated for 1 hr in presence of NADP+ by EZMTT reagent based assay
# Chain of Glutamate dehydrogenase 1, mitochondrial (Bos taurus) (P00366 whole entry): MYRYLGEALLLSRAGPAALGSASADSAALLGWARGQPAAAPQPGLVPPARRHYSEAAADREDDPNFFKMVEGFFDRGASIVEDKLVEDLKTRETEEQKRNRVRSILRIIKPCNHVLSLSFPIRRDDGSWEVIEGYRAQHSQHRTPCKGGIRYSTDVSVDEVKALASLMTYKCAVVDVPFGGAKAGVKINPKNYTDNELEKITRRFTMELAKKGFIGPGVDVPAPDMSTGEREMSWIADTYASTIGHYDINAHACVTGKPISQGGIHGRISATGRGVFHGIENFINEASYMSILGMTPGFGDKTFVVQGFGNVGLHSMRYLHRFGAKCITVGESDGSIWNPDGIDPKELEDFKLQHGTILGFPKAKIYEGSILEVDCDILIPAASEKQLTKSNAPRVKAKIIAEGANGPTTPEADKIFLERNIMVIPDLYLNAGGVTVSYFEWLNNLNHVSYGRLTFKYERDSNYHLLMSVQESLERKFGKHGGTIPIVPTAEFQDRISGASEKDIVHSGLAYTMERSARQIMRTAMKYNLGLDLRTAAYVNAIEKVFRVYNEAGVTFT
# [2] = Stability of compound; format: physicochemical
# HCT-116 [3] = assay: Antiproliferative activity against human HCT-116 cells assessed as growth rate at 1 uM measured after 2 to 24 hrs by EZMTT assay (reference value: 100%); format: functional; conditions: for growth at 1 µM: Homo sapiens, HCT-116, time 2-24 hrs, read-out: Activity
# HCT-116 [4] = assay: Antiproliferative activity against human HCT-116 cells assessed as growth rate at 3 uM measured after 2 to 24 hrs by EZMTT assay (reference value: 100%); format: functional; conditions: for growth at 3 µM: Homo sapiens, HCT-116, time 2-24 hrs, read-out: Activity
# HCT-116 [5] = assay: Antiproliferative activity against human HCT-116 cells assessed as growth rate at 10 uM measured after 2 to 24 hrs by EZMTT assay (reference value: 100%); format: functional; conditions: for growth at 10 µM: Homo sapiens, HCT-116, time 2-24 hrs, read-out: Activity
# [6] = Metabolic stability in mouse liver microsomes assessed as parent compound remaining measured for 2 hrs by HPLC analysis; format: ADME, Microsome; conditions: read-out: Stability
# Outline: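 Compound is incubated with mouse liver microsomes for 2 h. The parent level remaining is quantified by HPLC, with coumarin as the reference control.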
# [7] = Half life in ICR mouse at […], iv measured for 24 hrs by HPLC analysis; format: ADME, organism-based; conditions: in vivo
# [8] = Clearance in ICR mouse at […], iv measured for 24 hrs by HPLC analysis; format: ADME, organism-based; conditions: in vivo
# A549 [9] = assay: Inhibition of colony formation in human A549 cells assessed as reduction in number and size of colonies incubated for 14 days by crystal violet staining based assay; format: functional, cell-based; conditions: dose 1-5 µM, time 14.0 day
# A549 [10] = assay: Induction of ROS production in human A549 cells at 5 to 10 uM incubated for 12 hrs by dichlorodihydro-fluorescein diacetate probe based fluorescence microscopic analysis; format: functional, cell-based; conditions: dose 5-10 µM
# [11] = molecular target: T1, Glutaminase kidney isoform, mitochondrial (Homo sapiens, UniProt O94925); assay: Inhibition of human KGA using glutamine as substrate preincubated for 0.5 hrs followed by substrate addition and measured after 4 hrs by EZMTT reagent based assay
# T1 sequence (O94925 whole entry): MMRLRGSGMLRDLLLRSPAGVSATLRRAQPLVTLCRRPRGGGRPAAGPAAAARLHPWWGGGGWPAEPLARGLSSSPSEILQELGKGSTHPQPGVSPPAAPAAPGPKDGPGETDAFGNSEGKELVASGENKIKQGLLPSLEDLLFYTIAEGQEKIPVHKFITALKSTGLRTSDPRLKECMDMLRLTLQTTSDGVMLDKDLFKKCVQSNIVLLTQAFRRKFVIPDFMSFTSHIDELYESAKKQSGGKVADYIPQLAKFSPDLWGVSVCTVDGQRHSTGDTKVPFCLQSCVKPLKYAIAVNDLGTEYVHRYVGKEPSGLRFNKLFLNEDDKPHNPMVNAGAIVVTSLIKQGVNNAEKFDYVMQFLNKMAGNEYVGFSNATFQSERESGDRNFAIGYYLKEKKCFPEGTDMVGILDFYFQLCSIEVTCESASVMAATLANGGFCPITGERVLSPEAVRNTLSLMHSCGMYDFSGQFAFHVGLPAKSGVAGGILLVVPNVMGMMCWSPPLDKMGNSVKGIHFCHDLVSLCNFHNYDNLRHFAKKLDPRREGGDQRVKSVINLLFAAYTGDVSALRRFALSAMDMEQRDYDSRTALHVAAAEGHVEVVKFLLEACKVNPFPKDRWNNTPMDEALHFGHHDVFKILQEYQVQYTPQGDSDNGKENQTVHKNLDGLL
# Homo sapiens [12] = species: Homo sapiens; assay: Binding affinity to alanine residue of human KGA K320A mutant assessed as covalent bond formation
# [13] = molecular target: T2, Glutaminase kidney isoform, mitochondrial (Homo sapiens) (UniProt O94925); assay: Covalent inhibition of wild type human KGA using glutamine as substrate at 10 uM preincubated for 0.5 hrs followed by substrate addition and measured after 4 hrs by EZMTT reagent based assay; conditions: time 4.5 hrs
# T2 sequence (whole entry): T1 sequence (O94925 whole entry)
# Outline: (§1)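 Human KGA, either wild-type or the K320A mutant, is pre-incubated with or without compound at 10 μM before the enzyme activity assay.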
# Homo sapiens [14] = species: Homo sapiens; assay: Covalent inhibition of human KGA K320A mutant using glutamine as substrate at 10 uM preincubated for 0.5 hrs followed by substrate addition and measured after 4 hrs by EZMTT reagent based assay; conditions: time 4.5 hrs; outline: as §1
# [15] = molecular target: T2, Glutaminase kidney isoform, mitochondrial (Homo sapiens); assay: Inhibition of biotinylated N-[6-[4-[5-[[2-(2-pyridyl)acetyl]amino]-1,3,4-thiadiazol-2-yl]butyl]pyridazin-3-yl]-2-[3-(trifluoromethoxy)phenyl]acetamide binding to wild type human KGA at >300 nM by biomolecular interaction assay
# Homo sapiens [16] = species: Homo sapiens; assay: Inhibition of biotinylated N-[6-[4-[5-[[2-(2-pyridyl)acetyl]amino]-1,3,4-thiadiazol-2-yl]butyl]pyridazin-3-yl]-2-[3-(trifluoromethoxy)phenyl]acetamide binding to human KGA K320A mutant by biomolecular interaction assay; conditions: dose 0-3 µM
# [17] = molecular target: T1, Glutaminase kidney isoform, mitochondrial; assay: Binding affinity to wild type human KGA assessed as covalent bond formation by measuring dissociation constant by biomolecular interaction assay
# HCT-116 [18] = assay: Antiproliferative activity against human HCT-116 cells assessed as inhibition of cell growth by measuring fold improvement in IC50 incubated for 5 days by EZMTT assay relative to control; format: functional; conditions: time 5 day
# H22 = assay: Antiproliferative activity against mouse H22 cells assessed as inhibition of cell growth by measuring fold improvement in IC50 incubated for 5 days by EZMTT assay relative to control; format: functional; conditions: time 5 day
smiles,measurement,setting,value
C=CC(=O)Nc1ccc(CCCCc2nnc(NC(=O)Cc3cc4ccccc4n3C)s2)nn1,inhibition,[1],inactive
same,Stability,[2],Unstable
C=CC(=O)Nc1ccc(CCCCc2nnc(NC(=O)Cc3ccccn3)s2)nn1,inhibition,[1],inactive
same,Stability,[2],Unstable
C=C(C(=O)Nc1ccc(CCCCc2nnc(NC(=O)Cc3ccccn3)[se]2)nn1)c1cccc(OC(F)(F)F)c1,inhibition,[1],inactive
same,Stability,[2],Unstable
O=C(/C=C/c1cc(F)ccc1F)Nc1ccc(CCCCc2nnc(NC(=O)Cc3ccccn3)[se]2)nn1,inhibition,[1],inactive
same,Stability,[2],Unstable
O=C(Cc1cccc(OC(F)(F)F)c1)Nc1ccc(CCCCc2nnc(NC(=O)Cc3ccccn3)s2)nn1,Activity,HCT-116 [3]; time 2-24 hrs,19.1%
same,Activity,HCT-116 [4]; time 2-24 hrs,17%
same,Activity,HCT-116 [5]; time 2-24 hrs,14.1%
same,inhibition,[1],inactive
C=CC(=O)Nc1ccc(CCCCc2nnc(NC(=O)Cc3ccccn3)[se]2)nn1,inhibition,[1],inactive
same,Stability,[2],Unstable
O=C(/C=C/c1ccc2c(c1)OCO2)Nc1ccc(CCCCc2nnc(NC(=O)Cc3ccccn3)[se]2)nn1,remaining at 2 h,[6],74%
same,half-life,[7],4.89 h
same,clearance,[8],19.6 L/h/kg
same,growth at 1 µM,HCT-116 [3],14.3%
same,growth at 3 µM,HCT-116 [4],6%
same,growth at 10 µM,HCT-116 [5],6.3%
same,inhibition,A549 [9],Dose-Dependent Effect
same,Activity,A549 [10],Active
same,IC50,[11],50 nM
same,inhibition,[1],inactive
same,Activity,Homo sapiens [12],inactive
same,inhibition,[13],100%
same,inhibition,Homo sapiens [14],inactive
same,inhibition,[15],Active
same,inhibition,Homo sapiens [16],Dose-Dependent Effect
same,Kd,[17],≤ 0.001 nM
same,Stability,[2],Stable
O=C(/C=C/c1ccc2c(c1)OCO2)Nc1ccc(CCCCc2nnc(NC(=O)Cc3ccccn3)s2)nn1,remaining at 2 h,[6],83%
same,half-life,[7],3.37 h
same,clearance,[8],34.9 L/h/kg
same,fold change (FC),HCT-116 [18],3
same,fold change (FC),H22,30
same,growth at 1 µM,HCT-116 [3],11.9%
same,growth at 3 µM,HCT-116 [4],7.6%
same,growth at 10 µM,HCT-116 [5],6.1%
same,inhibition,A549 [9],Dose-Dependent Effect
same,Activity,A549 [10],Active
same,IC50,[11],28 nM
same,inhibition,[1],inactive
same,Activity,Homo sapiens [12],inactive
same,inhibition,[13],100%
same,inhibition,Homo sapiens [14],inactive
same,inhibition,[15],Active
same,inhibition,Homo sapiens [16],Dose-Dependent Effect
same,Kd,[17],≤ 0.001 nM
same,Stability,[2],Stable
O=c1ccc2ccccc2o1 [COUMARIN],remaining at 2 h,[6],61%
